From ChEMBL document CHEMBL2424556, “Hybrid benzofuran-bisindole derivatives: new prototypes with promising anti-hyperlipidemic activities” (2013)
Active and inactive are the calls of the source. The rule behind the calls is not given here.

How the values were obtained:
Rattus norvegicus [1] = assay: Antihyperlipidemic activity in Charles-Foster rat assessed as post heparin lipolytic activity at 100 mg/kg, po after 18 hrs by spectrophotometric analysis relative to control; format: functional
Outline: (§1)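 Male adult Charles Foster rats (200-225 g), 6 per group. Triton WR-1339 400 mg/kg i.p.; test agent 100 mg/kg p.o. as gum acacia (0.2% w/v) suspension in water, given simultaneously, diet withdrawn; vehicle to control and triton groups. At 18 h under thiopentone (50 mg/kg), retro-orbital blood collected into EDTA and plasma separated. Post-heparin lipolytic activity read spectrophotometrically as nmol free fatty acid/h/ml plasma; mean ± SD; Student's t-test.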

Rattus norvegicus [2] = assay: Antihyperlipidemic activity in Charles-Foster rat assessed as reversal of triton-induced increase in plasma triglyceride level at 100 mg/kg, po after 18 hrs relative to triton-treated control; format: functional
Outline: (§2)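 Male adult Charles Foster rats (200-225 g), 6 per group; triton WR-1339 400 mg/kg i.p. plus oral test agent in 0.2% gum acacia suspension, given together, diet withdrawn. After 18 h, retro-orbital EDTA blood was centrifuged 2500 g, 4 °C, 10 min; plasma was diluted 1:3 in saline and TC, PL and TG were assayed enzymatically (mg/dl). Mean ± SD; Student's t-test.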

Rattus norvegicus [3] = assay: Antihyperlipidemic activity in Charles-Foster rat assessed as reversal of triton-induced increase in plasma triglyceride level at 100 mg/kg, po after 18 hrs relative to control; format: functional; outline: as §2
Rattus norvegicus [4] = assay: Antihyperlipidemic activity in Charles-Foster rat assessed as post heparin lipolytic activity at 100 mg/kg, po after 18 hrs by spectrophotometric analysis relative to triton-treated control; format: functional; outline: as §1
Rattus norvegicus [5] = assay: Antihyperlipidemic activity in Charles-Foster rat assessed as reversal of triton-induced increase in plasma phospholipid level at 100 mg/kg, po after 18 hrs relative to triton-treated control; format: functional; outline: as §2
Rattus norvegicus [6] = assay: Antihyperlipidemic activity in Charles-Foster rat assessed as reversal of triton-induced increase in plasma total cholesterol level at 100 mg/kg, po after 18 hrs relative to control; format: functional; outline: as §2
Rattus norvegicus [7] = assay: Antihyperlipidemic activity in Charles-Foster rat assessed as reversal of triton-induced increase in plasma total cholesterol level at 100 mg/kg, po after 18 hrs relative to triton-treated control; format: functional; outline: as §2
Rattus norvegicus [8] = assay: Antihyperlipidemic activity in Charles-Foster rat assessed as reversal of triton-induced increase in plasma phospholipid level at 100 mg/kg, po after 18 hrs relative to control; format: functional; outline: as §2
[9] = Antioxidant activity assessed as inhibition of microsomal lipid peroxidation at 200 ug/mL by spectrophotometric analysis relative to control; format: functional
[10] = Antioxidant activity assessed as inhibition of hydroxyl radical generation at 200 ug/mL after 90 mins by spectrophotometric analysis relative to control; format: functional
Outline: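 Hydroxyl radicals were generated non-enzymically from deoxyribose (2.8 mM), FeSO4 (2 mM), sodium ascorbate (2.0 mM) and H2O2 (2.8 mM) in KH2PO4 buffer pH 7.4, 2.5 mL final, with or without agent at 200 µg/ml, for 90 min at 37 °C. MDA was read spectrophotometrically by the thiobarbituric acid method against reference samples and reagent blanks.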

Rattus norvegicus [11] = assay: Antihyperlipidemic activity in triton-induced Charles-Foster rat assessed as increase in plasma lecithin cholesterol acyltransferase activity at 100 mg/kg, po after 18 hrs by colorimetric assay; format: functional, organism-based; set-up: dose 100 mg/kg

| Compound | Activity (Rattus norvegicus [1]) [nmol/h/mL] | Activity (Rattus norvegicus [2]) [%] | Activity (Rattus norvegicus [3]) [mg/dL] | Activity (Rattus norvegicus [4]) [%] | Activity (Rattus norvegicus [5]) [%] | Activity (Rattus norvegicus [6]) [mg/dL] | Activity (Rattus norvegicus [7]) [%] | Activity (Rattus norvegicus [8]) [mg/dL] | inhibition [9] [%] | inhibition [10] [%] | Activity (Rattus norvegicus [11]) |
| --- | --- | --- | --- | --- | --- | --- | --- | --- | --- | --- | --- |
| COc1ccc(C(=O)c2cc3cc(C(c4c[nH]c5ccc(OC)cc45)c4c[nH]c5ccc(OC)cc45)cc(Cl)c3o2)cc1 | 15.19 | -22 | 168.56 | 15 | -20 | 145.52 | -21 | 165.5 | – | – | – |
| COc1ccc(C(=O)c2cc3cc(C(c4c[nH]c5ccccc45)c4c[nH]c5ccccc45)cc(C(C)C)c3o2)cc1 | 14.79 | -16 | 181.53 | 12 | -15 | 152.89 | -17 | 175.84 | – | – | – |
| CCc1cc(C(c2c[nH]c3ccc([N+](=O)[O-])cc23)c2c[nH]c3ccc([N+](=O)[O-])cc23)cc2cc(C(=O)c3ccc(OC)cc3)oc12 | 13.47 | -4 | 207.46 | 2 | -6 | 176.84 | -4 | 194.46 | – | – | – |
| COc1ccc(C(=O)c2cc3cc(C(c4c[nH]c5ccccc45)c4c[nH]c5ccccc45)cc(C(C)(C)C)c3o2)cc1 | 13.73 | -8 | 198.82 | 4 | -8 | 171.31 | -7 | 190.32 | – | – | – |
| CCc1cc(C(c2c[nH]c3ccccc23)c2c[nH]c3ccccc23)cc2cc(C(=O)c3ccc(Cl)cc3)oc12 | 15.05 | -21 | 170.72 | 14 | -21 | 147.36 | -20 | 163.43 | – | – | – |
| CCc1cc(C(c2c[nH]c3ccccc23)c2c[nH]c3ccccc23)cc2cc(C(=O)c3ccc(OC)cc3)oc12 | 14.26 | -9 | 196.66 | 8 | -8 | 169.47 | -8 | 190.32 | – | – | – |
| OC[C@@H](O)[C@@H](O)[C@H](O)[C@H](O)CO | – | – | – | – | – | – | – | – | 52 | 49 | – |
| COc1ccc(C(=O)c2cc3cc(C(c4c[nH]c5ccccc45)c4c[nH]c5ccccc45)cc(C)c3o2)cc1 | 13.71 | -10 | 194.49 | 4 | -11 | 162.1 | -12 | 184.12 | – | – | – |
| COc1ccc(C(=O)c2cc3cc(C(c4c[nH]c5ccc([N+](=O)[O-])cc45)c4c[nH]c5ccc([N+](=O)[O-])cc45)cc(C(C)C)c3o2)cc1 | 13.75 | -10 | 193.81 | 4 | -10 | 167.63 | -9 | 186.19 | – | – | – |
| CC(C)(C)c1cc(C(c2c[nH]c3ccccc23)c2c[nH]c3ccccc23)cc2cc(C(=O)c3ccc(Cl)cc3)oc12 | 14.37 | -10 | 194.49 | 9 | -9 | 165.78 | -10 | 187.91 | – | – | – |
| Cc1ccc(C)c(OCCCC(C)(C)C(=O)O)c1 [GEMFIBROZIL] | 15.85 | -34 | 142.63 | 20 | -35 | 121.57 | -34 | 134.47 | – | – | Active |
| Cc1cc(C(c2c[nH]c3ccccc23)c2c[nH]c3ccccc23)cc2cc(C(=O)c3ccc(Cl)cc3)oc12 | 14.39 | -11 | 192.33 | 9 | -10 | 163.94 | -11 | 186.19 | – | – | – |
| CC(C)c1cc(C(c2c[nH]c3ccccc23)c2c[nH]c3ccccc23)cc2cc(C(=O)c3ccc(C#N)cc3)oc12 | 13.75 | -10 | 193.81 | 4 | -10 | 167.63 | -9 | 186.19 | – | – | – |
| CC(C)c1cc(C(c2c[nH]c3ccccc23)c2c[nH]c3ccccc23)cc2cc(C(=O)c3ccc(Cl)cc3)oc12 | 13.77 | -10 | 194.4 | 4 | -10 | 162.1 | -12 | 186.19 | – | – | – |
| Cc1ccc(C(=O)c2cc3cc(C(c4c[nH]c5ccccc45)c4c[nH]c5ccccc45)cc(C)c3o2)cc1 | 14.26 | -9 | 196.66 | 8 | -8 | 169.47 | -8 | 190.32 | – | – | – |
| Cc1c(C)c2c(c(C)c1O)CC[C@@](C)(CCC[C@H](C)CCC[C@H](C)CCCC(C)C)O2 | – | – | – | – | – | – | – | – | 52 | 49 | – |
| CCCc1cc(C(c2c[nH]c3ccc(O)cc23)c2c[nH]c3ccc(O)cc23)cc2cc(C(=O)c3ccc(OC)cc3)oc12 | 15.19 | -20 | 172.88 | 15 | -22 | 143.68 | -22 | 161.36 | – | – | – |
| Cc1cc(C(c2c[nH]c3ccccc23)c2c[nH]c3ccccc23)cc2cc(C(=O)c3ccc(C#N)cc3)oc12 | 13.87 | -7 | 200.98 | 5 | -8 | 171.25 | -7 | 190.11 | – | – | – |
